An excerpt weighted towards active compounds, which were near 2.1% of everything screened.
M1 antag: human CHRM1 antagonism | P11229 | CHO-K1 hM1, Fluo-8 calcium fluorescence, ACh EC80 antagonist | inhibition, % at 3 µM | 360,000 compounds, 1.3% hits | AID 588852;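 active = percent inhibition above its own plate's cutoff, namely the mean of that plate's compound wells plus 3 SD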;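 also: peak over basal fluorescence ratio during 140 s after agonist addition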
Target sequence (P11229 whole entry, looked up): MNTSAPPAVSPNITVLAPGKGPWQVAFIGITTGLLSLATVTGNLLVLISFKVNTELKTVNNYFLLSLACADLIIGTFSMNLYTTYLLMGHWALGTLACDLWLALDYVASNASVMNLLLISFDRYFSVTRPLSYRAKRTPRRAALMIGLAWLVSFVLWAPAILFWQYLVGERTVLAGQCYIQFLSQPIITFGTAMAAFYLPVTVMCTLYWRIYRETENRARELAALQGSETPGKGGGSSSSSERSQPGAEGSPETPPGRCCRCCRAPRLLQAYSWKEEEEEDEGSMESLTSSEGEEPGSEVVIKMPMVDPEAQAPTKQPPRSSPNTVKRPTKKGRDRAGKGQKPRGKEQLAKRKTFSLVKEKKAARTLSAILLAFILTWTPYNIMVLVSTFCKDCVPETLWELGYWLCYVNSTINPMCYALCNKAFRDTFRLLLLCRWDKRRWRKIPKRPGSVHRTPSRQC
CHRM1 agonist: activates human CHRM1 receptor | activation, % at 3 µM | CHO-K1 hM1, Fluo-8 calcium fluorescence, agonist mode; 0% DMSO, 100% acetylcholine EC100 | 360,000 compounds, 0.33% hits | P11229;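 active = activation above the run's mean compound activation plus 3 SD, cut at about 16% in these data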;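 also: peak over basal fluorescence ratio within a 140 s kinetic read after compound addition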
CHRM5 agonist: agonists of human muscarinic M5 receptor (CHRM5); P08912; CHO-K1 hM5 cells, Fluo-8 calcium fluorescence; 0% DMSO wells, 100% maximal acetylcholine response; activation, % at 3 µM; 360,000 compounds, 0.19% hits; AID 624037;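 active = activation above the run's mean over test compounds plus 3 SD, cut at about 23% in these data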;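 also: signal is peak over basal fluorescence ratio across the kinetic read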
M5 PAM: CHRM5 positive allosteric modulation | CHO-K1 hM5, Fluo-8 calcium, ACh EC20 PAM; 0% = ACh EC20, 100% = ACh EC100 | activation, % at 3 µM | 360,000 compounds, 0.3% hits | AID 624038;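 active = activation above the run cutoff, the mean activation of all test compounds plus 3 SD, cut at about 18% in these data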
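Replicates: One well per compound, no replicates | System: Human M5 receptor in CHO-K1 cells | Benchmarks: Low control EC20 acetylcholine (0%), high control EC100 acetylcholine (100%) | Probe or stimulus: Acetylcholine, EC20 level | Times: Fluo-8 loading 80 min at 37 °C plus 30 min room temperature | Signal: Intracellular calcium via Fluo-8 fluorescence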
M5 antag: CHRM5 antagonism in calcium assay; P08912; 360,000 compounds, 0.59% hits; AID 624040; CHO-hM5 cells, Fluo-8 calcium fluorescence, ACh EC80; inhibition, % at 3 µM;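 active = inhibition above a per-plate cutoff, the mean of that plate's test compounds plus 3 SD, cut at about 27% in these data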
M1 PAM: potentiates human M1 receptor response to acetylcholine. P11229. CHO-K1 hM1, Fluo-8 calcium fluorescence, ACh EC20; 0% = ACh EC20, 100% = maximal ACh. activation, % at 3 µM. 360,000 compounds, 0.088% hits; in the data active = activation above about 19%, passing the limit was not always enough
Each line names hits and unclear results; the compound was inactive in the other large screens.

N#CC1(NC(=O)COc2ccccc2[N+](=O)[O-])CCCCC1	M1 antag 37.3
c1cnc(N2CCSCC2)nc1	none
O=C(c1cc(-c2ccncc2)nc2ccc(Br)cc12)N1CCN(Cc2ccc3c(c2)OCO3)CC1	M1 antag 43.0
CN1[C@@H](Cc2ccccc2)COc2cc(N3CCSCC3)ccc2S1(=O)=O	none (no result: M1 antag, CHRM1 agonist, M1 PAM)
Cn1c(SCc2nc3ccccc3[nH]2)nnc1-c1cnccn1	M5 PAM 18.5
O=C(Nc1cccc(/C=C/c2ccccn2)c1)c1ccc(-n2cncn2)cc1	M1 antag 31.0
CCN(CC)C(=O)CSc1ccc(C(F)(F)F)cc1[N+](=O)[O-]	none
COc1ccc(N2CCN(CC(O)COC(c3ccc(F)cc3)c3ccc(F)cc3)CC2)cc1 (configuration not stated)	M1 antag 39
N#Cc1ccccc1NC(=O)CNc1ccc(Cl)c(C(F)(F)F)c1	none
Cc1ccc(NC(=S)Nc2ccc3cn[nH]c3c2)cc1	none
Nc1n[nH]c2cc(=O)n(-c3cccc(C(F)(F)F)c3)nc12	none
CCc1nnc(NC(=O)c2cc(S(=O)(=O)N3CCCCC3)ccc2N2CCOCC2)s1	none
CC[n+]1ccccc1/C=C1\Sc2ccc(C)cc2N1C	none
C/C(=N\NC(N)=S)c1ccc(-n2ccnc2)cc1	M1 PAM 28.8
O=C(Nc1nnc(-c2ccco2)o1)c1cccc2ccccc12	none
Cn1c(Cc2ccccc2)nnc1SCC(=O)N1CCOCC1	none
CN(CC(=O)NCc1ccc(F)cc1)CC(=O)Nc1ccc(Cl)c(C(F)(F)F)c1	CHRM1 agonist 16.2
O=S(=O)(NCCc1ccccn1)c1cccs1	none
Cc1cccc2cc(CN(Cc3ccc(F)cc3)C(=O)N3CCOCC3)c3nnnn3c12	none
O=C(CSc1n[nH]c(-c2cccs2)n1)N1CCN(S(=O)(=O)c2ccccc2)CC1	none
Cc1cccc(NC(=O)CSc2nc3[nH]ncc3c(=O)[nH]2)c1C	none
O=c1c2ccc(F)cc2sn1-c1ccccc1	CHRM1 agonist 16
Cn1c(CCN2CCCCC2)nc2cc(NC(=O)NC3CCCCC3)ccc21	none
Cn1c(CCN2CCN(c3ccccn3)CC2)nc2cc(NC(=O)COc3ccc(Cl)cc3)ccc21	M1 antag 94.6, M5 antag 27.1
COc1ccc(CC(=O)Nc2cccc(S(=O)(=O)N3CCCCCC3)c2)cc1OC	M5 antag 32
Cc1ccc(/C=N/NC(=O)c2nnn(-c3nonc3N)c2-c2ccc3c(c2)OCO3)s1	CHRM1 agonist 25.0
CC(C)N1CCN(C(=O)c2ccc(OC3CCN(CCc4ccccc4)CC3)cc2)CC1	M1 antag 43
COC(=O)C(NC(=O)c1ccccc1C)(Nc1ncc(S(=O)(=O)c2ccc([N+](=O)[O-])cc2)s1)C(F)(F)F (configuration not stated)	CHRM1 agonist 17
O=C(c1ccc(OC2CCN(CCc3ccccc3)CC2)cc1)N1CCCCC1CCCO (configuration not stated)	M1 antag 30
CC(=O)c1ccc(NC(=O)CSc2ccc(-c3sc(C)nc3C)nn2)cc1	M5 antag 31.9
CC[N+](C)(C)CC/C=C1/c2ccccc2Sc2ccc(Cl)cc21	M1 antag 99.6, M5 antag 99.3
O=C(O)C[C@H]1c2cc(C(F)(F)F)ccc2S(=O)(=O)N1C1CCCC1	none
Cc1ccccc1NC(=O)Cn1nc(C(F)(F)F)cc1C1CC1	none
COc1ccc(CN(CCC(c2ccc(F)cc2)C2CCOC(C)(C)C2)C(=O)c2ccco2)cc1 (configuration not stated)	M1 antag 26, M5 antag 36
COc1cccc2cc(C(=O)NCCc3ccccc3)c(=O)oc12	none
COc1ccc(NS(=O)(=O)c2cc(NC(=O)C3=NN(c4ccccc4)C(=O)CC3)ccc2C)cc1	none
CCN(CC)CCCNC(=O)C1c2ccccc2Oc2ccccc21	M1 antag 49, M5 antag 28
Cc1ccc(NC(=O)C(OC(=O)c2ccc(F)cc2)c2ccccc2)cc1Cl (configuration not stated)	M1 antag 39.6
CC1=C/C(=C\C=C(C#N)C#N)N(C)c2ccccc21	CHRM1 agonist 22, CHRM5 agonist 43
COc1ccccc1NS(=O)(=O)c1cc(NC(=O)COc2ccccc2)ccc1N1CCOCC1	none
Cn1c(=O)c(C#N)c(-c2ccccc2)n2cnnc12	none
FC(F)(F)c1nc(-c2ccncc2)ncc1-c1nnnn1-c1ccccc1	none
Cc1c(CN2CCCCC2)c(O)n(CCCO)c(=O)c1C#N	M1 antag 36.1
CCC(=O)Nc1cccc(C2=NOC3(C2)C[C@@H](C(N)=O)N(C(=O)c2cc([N+](=O)[O-])cc([N+](=O)[O-])c2)C3)c1 (some centres not stated)	none
COc1ccc2c(c1)C=C(CN1CCN(C3CCCC3)C(CCO)C1)CO2 (configuration not stated)	M1 antag 95.2
CC(=O)N1CCN(C(=O)CCc2nc3ccccc3c(=O)[nH]2)CC1	none
Cc1ccc(C(=O)Cn2cnc3ccccc3c2=O)cc1	none
CCOc1ccc(S(=O)(=O)N2CCC(C(=O)N3CCCCCC3)CC2)cc1C	M5 PAM 50
Cc1ccc(NC(=O)c2cc(-c3cc(C)c(C)cc3O)n[nH]2)cc1C	M1 PAM 28
Cn1c2ccccc2c2cc(/C=N/NC(=O)c3cc(O)ccc3O)ccc21	M1 antag 30
O=[N+]([O-])c1ccc(S(=O)(=O)N2CCN(c3ccc(N4CCOCC4)nn3)CC2)cc1	none
COCC1CCCN(C(=O)c2cc(COc3ccc4ncccc4c3)on2)C1 (configuration not stated)	M1 antag 34.5
CCOC(=O)C1(CCCc2ccccc2)CCN(C2CCSCC2)CC1	M5 antag 29.9
O=C(Nc1ccccc1)Nc1csc2ccccc12	M5 antag 29
CC(C)CCN1CCN(Cc2ccsc2)CC1CCO (configuration not stated)	none
C=CCOc1ccc(/C=C\c2nc(O)c([N+](=O)[O-])c(=O)[nH]2)cc1OCC	M1 PAM 27.3
COC(C[C@H]1O[C@H]1[C@@H](O)COCc1ccccc1)OC	M1 antag 39
CCc1nc2ccccc2c(C(=O)OCC(=O)Nc2ccc(S(=O)(=O)N3CCOCC3)cc2)c1C	none
